In ChEMBL document CHEMBL1221214, “Cytosporone B is an agonist for nuclear orphan receptor Nur77” (Nat Chem Biol, 2008) one finds Kd, IC50 and Activity data, which are given here for two compounds.

Values after ≈ are worked out from the molar mass of the structure shown. Active and inactive are the calls of the source. The rule behind the calls is not given here.

One may read the Kd as the concentration at which binding is half-saturated. High values mean a looser complex, low ones a tighter complex. The IC50 is the midpoint of a concentration-inhibition curve. High values mean weaker potency in that assay, low ones greater potency in that assay.

In experiment [1] the target is Nuclear receptor subfamily 4immunitygroup A member 1 (Homo sapiens, UniProt P22736, Y453A). The experiment can be described thus: Binding affinity to Nur77 Y453A mutant expressed in human BGC823 cells. Type of experiment: cell-based, BGC-823.
For another experiment, the system named is Staphylococcus aureus. Put plainly: Antimicrobial activity against Staphylococcus aureus. Type of experiment: functional, organism-based.
The target of experiment [2] is T1, Nuclear receptor subfamily 4immunitygroup A member 1 (Homo sapiens, UniProt P22736). The experiment can be described thus: Binding affinity to nuclear orphan receptor Nur77 assessed as conformational change in receptor by CD spectroscopic.
The subject of experiment [3] is Mycobacterium tuberculosis. Put plainly: Antimicrobial activity against Mycobacterium tuberculosis. Type of experiment: functional, organism-based.
Another experiment relates to BGC-823. Put plainly: Induction of mitochondria translocation of Nur77 from nucleus in human BGC823 cells transfected with GFP-Nur77 pretreated with 1 ng/ml leptomycin B at 5 ug/ml after 12 hrs using […] by confocal microscope. Type of experiment: functional, cell-based.
Another experiment relates to Saccharomyces cerevisiae. Put plainly: Antimicrobial activity against Saccharomyces cerevisiae. Type of experiment: functional, organism-based.
Experiment [4] deals with T1, Nuclear receptor subfamily 4immunitygroup A member 1. Put plainly: Binding affinity to GST-tagged nuclear orphan receptor Nur77 at 25 degC by fluorescence quenching analysis. The essentials: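 GST-Nur77 intrinsic fluorescence (emission maximum 336 nm) monitored while increasing Csn-B amounts were added; inner-filter contribution estimated with GST alone and subtracted to give corrected quenching curves.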

T1 sequence (P22736 whole entry): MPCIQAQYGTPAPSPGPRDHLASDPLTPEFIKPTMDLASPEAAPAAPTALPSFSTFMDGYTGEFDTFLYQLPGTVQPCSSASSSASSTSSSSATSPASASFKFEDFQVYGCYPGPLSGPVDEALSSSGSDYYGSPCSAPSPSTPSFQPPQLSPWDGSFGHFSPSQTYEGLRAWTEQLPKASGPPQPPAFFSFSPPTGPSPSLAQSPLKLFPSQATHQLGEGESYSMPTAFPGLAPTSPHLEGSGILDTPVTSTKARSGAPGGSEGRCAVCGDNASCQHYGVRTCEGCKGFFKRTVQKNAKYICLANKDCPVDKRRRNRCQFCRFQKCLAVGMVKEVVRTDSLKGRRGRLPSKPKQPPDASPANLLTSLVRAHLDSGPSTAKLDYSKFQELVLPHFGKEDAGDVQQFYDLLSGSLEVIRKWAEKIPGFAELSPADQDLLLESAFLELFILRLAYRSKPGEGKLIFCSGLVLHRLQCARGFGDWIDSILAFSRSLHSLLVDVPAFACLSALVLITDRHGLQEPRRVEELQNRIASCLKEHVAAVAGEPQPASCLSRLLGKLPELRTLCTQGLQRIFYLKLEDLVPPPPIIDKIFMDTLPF
Sequence of Nuclear receptor subfamily 4immunitygroup A member 1 (Homo sapiens, UniProt P22736, Y453A) (P22736 whole entry Y453A): as the sequence (P22736 whole entry) above, with Y453A counted along it

Compound `CC1=C(/C=C/C(C)=C\C=C\C(C)=C\C(=O)O)C(C)(C)CCC1` [ALITRETINOIN] came in with a Kd in experiment [1] of 810 nM.

For the compound `CCCCCCCC1OC(=O)Cc2cc(O)cc(O)c21` (configuration not stated) [CYTOSPORONE C], the IC50 is 50 µg/mL (≈ 180 µM) in the experiment with Staphylococcus aureus, 62.5 µg/mL (≈ 225 µM) in experiment [3] and 12.5 µg/mL (≈ 44.9 µM) in the experiment on Saccharomyces cerevisiae. Also, the result (in experiment [2]; in the experiment on BGC-823; in experiment [4]) was inactive.
